# Screens: PubChem, several laboratories
# Yeast superoxide = caloric restriction mimetics inhibiting age-related superoxide in yeast | S. cerevisiae aged cells, superoxide DHE fluorescence; active compounds read low | superoxide response (% of plate mean), % at 10 µM | actives 0.18% (n = 330,000);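 active = superoxide response under a set limit, about three screen SD below normal, cut at about 65% in these data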;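 note: yeast aged for seven days with compound at 30 °C before DHE staining; 100% = average MFI of all compound-treated wells on the plate with controls excluded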
# SR-BI HDL uptake = blocks mouse SR-BI lipid uptake from DiI-HDL | Q61009 | ldlA[mSR-BI] CHO cells, DiI-HDL uptake fluorescence, 3 h | inhibition, % at 12.5 µM | actives 0.96% (n = 320,000);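 active = mean replicate inhibition of at least 70% and a set share of replicates each scoring 70 or more; inconclusive = meets just one of the two criteria; inactive = fails both criteria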;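 note: 0% = median of neutral control wells and 100% = median of positive control wells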
# Hep lipid drop = hepatic lipid droplet formation modulation; inhibition, % at 6.5 µM; AML12 mouse hepatocytes, oleate lipid droplets, BODIPY imaging; actives 0.4% (n = 240,000);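 active = lipid droplet intensity inhibited by at least 50%, with more than 500 cells counted; inconclusive = wells with under 300 cells, treated as cytotoxic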
#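 Material: mouse AML12 hepatocyte cell line, fixed after treatment; Timing: compound with oleate, overnight; Technique: high-content imaging of BODIPY-stained droplets and DAPI nuclei; Probe or stimulus: oleate, 100 µM final; Dosing: compound at 6.5 µM only.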
# SMARCA2 activ = activators of SMARCA2 function. actives 1% (n = 370,000). AID 652017. MG213 cells, MMTV-luciferase reporter, dexamethasone, overnight. activation, % at 9.1 µM; in the data active = activation above about 7.8%;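 note: 0% = vehicle wells and 100% = reference activator wells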
# SR-BI uptake up = SR-BI HDL lipid transfer activation; CHO ldlA[mSR-BI] cells, DiI-HDL uptake fluorescence, 3 h; 100 = double the neutral-control signal; activation, % at 12.5 µM; actives 0.096% (n = 320,000); AID 504775;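 active = mean replicate activation of at least 60% and every replicate at or above 60%; inconclusive = mean or all-replicate condition met, but not both; inactive = mean below 60% and not all replicates reaching 60%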;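 note: 0% = median plate neutral-control signal and 100% = twice that signal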
#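 System: LDL receptor-deficient CHO ldlA cells overexpressing murine SR-BI | Timing: 3 h uptake period with compound, 37 °C | Medium: HEPES-buffered (25 mM, pH 7.4) F12 plus 0.5% BSA | Dosing: Single-point compound dose | Signal: Bottom-read fluorescence, 550/595 nm | Read-out: Retained DiI signal reflecting DiI-HDL uptake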
# AHR act = activates the human aryl hydrocarbon receptor | P35869 | actives 2.5% (n = 320,000) | activation, % at 5 µM | AID 2796 | AHR-responsive luciferase reporter cells, luminescence; in the data active = activation above about 47%;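 note: 0% = vehicle wells and 100% = reference agonist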
# Target sequence (P35869 whole entry, looked up): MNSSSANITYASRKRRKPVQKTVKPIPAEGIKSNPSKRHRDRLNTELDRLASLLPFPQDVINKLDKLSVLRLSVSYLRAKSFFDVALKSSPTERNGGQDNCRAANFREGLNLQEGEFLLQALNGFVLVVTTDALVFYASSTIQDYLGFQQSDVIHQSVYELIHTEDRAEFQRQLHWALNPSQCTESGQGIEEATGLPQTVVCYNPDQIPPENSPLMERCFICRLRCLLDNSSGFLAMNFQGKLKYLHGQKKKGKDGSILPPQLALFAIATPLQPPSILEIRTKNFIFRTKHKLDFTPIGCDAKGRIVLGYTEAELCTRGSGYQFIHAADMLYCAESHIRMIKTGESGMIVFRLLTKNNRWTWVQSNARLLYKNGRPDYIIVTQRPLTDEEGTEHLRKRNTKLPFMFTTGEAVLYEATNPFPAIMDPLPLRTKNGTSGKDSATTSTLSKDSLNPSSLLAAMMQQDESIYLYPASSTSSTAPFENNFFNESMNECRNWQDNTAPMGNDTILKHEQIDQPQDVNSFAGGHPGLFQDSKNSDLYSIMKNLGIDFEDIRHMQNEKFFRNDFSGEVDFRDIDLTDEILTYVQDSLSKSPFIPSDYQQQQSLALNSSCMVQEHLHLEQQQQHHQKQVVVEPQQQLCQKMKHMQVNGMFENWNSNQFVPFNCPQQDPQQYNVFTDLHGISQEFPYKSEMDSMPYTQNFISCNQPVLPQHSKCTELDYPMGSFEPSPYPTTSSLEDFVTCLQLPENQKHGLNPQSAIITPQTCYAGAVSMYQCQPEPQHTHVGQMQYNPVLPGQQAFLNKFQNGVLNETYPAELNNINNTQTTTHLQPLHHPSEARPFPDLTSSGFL
# Starred values were filed as active, the others as inactive; ? = inconclusive; · = no result given. The list is not random: actives were taken first. Their share in the collection is about 4.3%.
SMILES,Yeast superoxide,SR-BI HDL uptake,Hep lipid drop,SMARCA2 activ,SR-BI uptake up,AHR act
Cc1nc(-c2ccncc2)sc1C(=O)Nc1ccc(Cl)cc1,91,51,6,2,-51,65*
C[C@@H]1COc2cc(N3CCOCC3)ccc2S(=O)(=O)N1,·,·,·,-5,·,·
COc1cc(NC(=O)c2ccc(Cl)cc2Cl)ccc1-c1cc2ccccc2oc1=O,97,84*,·,2,-84,-2
Cc1cccc(C)c1NC1=NC2(CCCCC2)N=C(N)N1,103,-16,·,-2,16,5
CC(=O)c1c(C)[nH]c(C(=O)Nc2cc(C)cc(C)c2)c1C,100,83*,4,·,-83,-2
COc1ccc(C(=O)c2[nH]c(N)c(C(=O)c3c[nH]c4ccccc34)c2-c2ccc(OC)cc2)cc1,·,·,·,2,·,·
Cc1ccc(C(=O)NNC(=O)c2cc3ccccc3cc2O)cc1,106,123*,-25,1,-123,2
CC(C)(C)C(=O)[C@@H]1[C@@H]2C(=O)N(C3CCCCC3)C(=O)[C@@H]2[C@H]2c3ccccc3C=CN12,123,-46,-9,-3,46,93*
COc1cc(C(=O)Nc2ccc(N3CCCS3(=O)=O)cc2)c([N+](=O)[O-])cc1OC,97,81*,·,1,-81,1
Cc1ccsc1/C=C1\CCc2ccccc2C1=O,102,-18,13,5,18,50*
COc1cccc(Nc2nnc(SCC3CCCCO3)s2)c1 (configuration not stated),105,-19,16,2,19,51*
CCC(C)c1ccc(Nc2ncccc2C#N)cc1 (configuration not stated),98,-21,·,5,21,61*
COC(=O)c1[nH]c2c(c1C)C(=O)CC(c1ccccc1)C2 (configuration not stated),99,43,?,-1,-43,11
CCn1c(SCC(=O)Nc2nc(C)c(C)s2)nc2cccnc21,105,6,-16,-2,-6,52*
CCN(CC)C(=O)/C(=C/c1cn(S(=O)(=O)N(C)C)c2ccccc12)NC(=O)c1ccc(OC)cc1,112,88*,-5,-2,-88,1
c1ccc(-n2cnc3cc(NCc4cccs4)ccc32)cc1,101,8,·,-3,-8,-7
O=C(/C=C/c1ccc(Cl)cc1)N1CCN(CCN2C(=O)c3cccc4cccc(c34)C2=O)CC1,·,78*,·,0,-78,·
CC(C)(C)C(=O)OCOP(=O)(COCCn1cnc2c(N)ncnc21)OCOC(=O)C(C)(C)C,·,·,·,0,·,·
CC(C)N(C[C@@H]1CSCCS(=O)(=O)N1)C(C)C,·,·,·,-3,·,·
C=CCN1C(=O)[C@]2(OCCC=C[C@H]2C)c2cc(OC)ccc21,·,·,·,-4,·,·
CCCc1cc(=O)n2[nH]c(-c3ccc(C)cc3)cc2n1,91,-1,·,6,1,69*
COc1cc2c(cc1NC(=O)c1cc(-c3cccnc3)nc3ccc(C)cc13)oc1ccccc12,93,78*,·,-1,-78,6
C=COCCNC(=O)Nc1ccc(Cl)cc1Cl,91,72*,8,2,-72,-1
Cc1ccccc1C(=O)N1CCN(c2ccc(NC(=O)c3ccccc3[N+](=O)[O-])cc2)CC1,85,78*,15,-1,-78,-1
COC(=O)c1ccc(CSc2n[nH]c(=S)s2)o1,97,-27,-2,0,27,3
SMILES,Yeast superoxide,SR-BI HDL uptake,Hep lipid drop,SMARCA2 activ,SR-BI uptake up,AHR act
C=CCNC(=S)N/N=C/c1ccc(-c2cccc([N+](=O)[O-])c2)o1,89,69,12,0,-69,4
COc1ccc(/C=N/NC(=O)c2sc(C)nc2C)cc1,110,14,4,0,-14,56*
COc1ccccc1C(=O)NCc1ccncc1,89,-11,·,-3,11,5
COc1cccc(C(=O)N(c2ccc(C)cc2)C2C=CS(=O)(=O)C2)c1 (configuration not stated),98,-5,11,7.9*,5,0
COC(=O)[C@]12C[C@H](CC(=O)NCc3ccc(OC)c(OC)c3)C(=O)N(Cc3cccc4ccccc34)C1=C[C@H](C(C)(C)C)O[C@@H]2C,·,·,·,-4,·,·
Cc1ccc(C(C)C)c(OCc2ccc(C(=O)N/N=C/c3cccc(O)c3O)cc2)c1,92,136*,19,-5,-136,-2
CCOC(=O)[C@]12CCCC3=C1N(CCC3)C(=O)[C@@H](CC(=O)N1CCN(C(=O)C3CC3)CC1)C2,·,·,·,-3,·,·
Cc1ccc(C(=O)c2cc([N+](=O)[O-])ccc2N2CCCCC2)c(C)c1,111,75*,?,0,-75,12
CCOc1ccccc1NC(=O)Nc1cccc(C(C)=O)c1,101,78*,·,3,-78,44
Cc1c(C(=O)Nc2nc(-c3ccccn3)cs2)oc2ccccc12,96,3,·,·,-3,64*
COc1cc2cc(C(=O)N(C)Cc3ccccc3)[nH]c2cc1OC,99,28,2,1,-28,·
COc1ccccc1NCc1cc(=O)oc2c(C)c(O)ccc12,100,73*,6,-2,-73,35
N#Cc1cccc(OC[C@@H](O)CN2CCC(C(O)(c3ccccc3)c3ccccc3)CC2)c1,·,·,·,2,·,·
Cc1ccc(-c2cnn(-c3cccc(C(F)(F)F)c3)c2N)cc1,100,55,·,2,-55,3
NC1=NC2(CCCCC2)N=C(Nc2ccc(Br)cc2)N1,100,-28,0,-1,28,72*
Fc1ccc(/C=N/c2c(-c3ccc(F)cc3)nc3n2CCS3)cc1,82,77*,·,2,-77,4
CN1C(=O)SC(Nc2ccccc2)C1=O (configuration not stated),99,-17,30,-1,17,5
COC(=O)c1cc2c(c3c4cc(C)ccc4n(S(=O)(=O)c4ccc(C)cc4)c13)C(=O)N(Cc1ccc(C(F)(F)F)cc1)C2,·,·,·,-1,·,·
COC(=O)[C@]12C[C@H](CC(=O)NCc3cccc(C(F)(F)F)c3)C(=O)N(CCc3ccc(OC)c(OC)c3)C1=C[C@H](C(C)C)O[C@@H]2C1CC1,·,·,·,-3,·,·
O=C(CC12CC3CC(CC(C3)C1)C2)NCc1ccccc1,104,-4,4,0,4,1
COc1ccc2c(c1)CN1CN(CC(C)C)S(=O)(=O)CC21 (configuration not stated),·,·,·,-5,·,·
C=CCN(Cc1ccc(OC)c(OC)c1)C(=O)c1cc2cc(F)ccc2[nH]1,109,9,0,-1,-9,47*
Cc1ccc(C)c(-c2nc3cc(N)ccc3o2)c1,104,-7,1,-7,7,-3
O=C(NCCc1cccnc1)c1cc(COc2ccc(F)cc2Cl)on1,113,10,8,-1,-10,10
O=[N+]([O-])CC(=Nc1ccc(Cl)cc1)N/N=C\c1oc(O)c2ccccc12,107,15,-4,0,-15,95*
CCCc1c(-c2cccc(Br)c2)ncn1CCc1ccccc1OC,·,·,·,-4,·,·
